# Assay outcomes as filed in PubChem.
# Sampled rows, rich in hits. Any-hit rate of the full collection: about 1.2%.
# HKDC1 inh = HKDC1 hexokinase inhibitors, primary screen, biochemical, fluorescence, uHTS; Q2TB90; recombinant HKDC1, G6PDH/diaphorase resazurin coupled fluorescence; inhibition, % at 20 µM; 0.16% of 340,000 active;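 active = inhibition above about 35% when tested at 20 µM, limit read from the data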;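 note: plate controls were DMSO wells with enzyme for no effect and DMSO wells lacking enzyme for full effect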
#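 Incubation: 90 min at room temperature in dark / Material: recombinant HKDC1 (HK5) hexokinase enzyme, produced in-house / Quantity: enzyme 5 µg/mL final / Compound: one dose of 20 µM, 1% DMSO / Reagent: glucose and ATP substrates / Buffer or medium: Tris pH 8.0 buffer with MgCl2, Tween-20, BSA, BME / Technique: resorufin fluorescence at 613 nm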
# Diaph inh CS = diaphorase inhibitors and chemical oxidizers, primary screen, counter-screen for diaphorase-coupled primary assays, biochemical, uHTS, resorufin fluorescence | diaphorase resazurin-to-resorufin fluorescence, NADH, 16 min; bacterial (C. kluyveri) enzyme, not human | AID 1217, 2008 | 0.69% of 190,000 active | inhibition, % at 20 µM;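 active = primary screen inhibition at 20 µM above a set limit, cut at about 50% in these data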;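 note: plate controls were DMSO with full reaction for no effect and wells lacking NADH for full effect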
#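 Detection: fluorescence of resorufin formed from resazurin, Ex 544/Em 590 nm; test system: Clostridium kluyveri diaphorase enzyme; amount: 0.14 U/mL diaphorase, enzyme working solution; times: 16-min room-temperature incubation before reading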
# PfG6PD inh = PfG6PD enzyme inhibitors, primary screen, biochemical, fluorescence intensity, uHTS. 0.78% of 350,000 active. glucose-6-phosphate dehydrogenase-6-phosphogluconolactonase (Plasmodium falciparum 3D7). AID 504690, 2011. inhibition, % at 20 µM. PfGluPho enzyme, NADPH resazurin-diaphorase fluorescence;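 active = inhibition reaching at least a set limit at 20 µM in the primary screen, cut at about 59% in these data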;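 note: 0% = DMSO wells with substrate and 100% = DMSO wells lacking glucose-6-phosphate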
# G6PDH counter = L. mesenteroides G6PDH inhibitors, counter-screen for G6PDH-coupled screening assays, biochemical, Leuconostoc mesenteroides enzyme | 0.12% of 200,000 active | glucose-6-phosphate dehydrogenase [Leuconostoc mesenteroides] | inhibition, % at 5 µM | Purified L. mesenteroides G6PDH, diaphorase/resazurin coupled fluorescence, 45 min; in the data active = inhibition above about 50%
# Diaphorase act = compounds boosting diaphorase resazurin reduction – biochemical, uHTS, resorufin fluorescence, counter-screen for diaphorase-coupled primary assays, primary screen; AID 1229, 2008; 0.005% of 190,000 active; Diaphorase/resazurin coupled assay, 16 min; active compounds read high; 1 = vehicle wells, 0 = NADH-free wells; activation factor at 20 µM;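 active = diaphorase activity raised at least twofold by the compound at 20 µM; inactive = activation factor below 2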
#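 System – purified diaphorase enzyme from Clostridium kluyveri · Input – enzyme 0.07 U/mL final · Also added – final NADH 0.114 mM, resazurin 0.1 mM · Measured by – fluorescence of resorufin, 544 nm excitation, 590 nm emission · Timing – 16 min enzyme reaction, ambient temperature · Measure – resorufin increase flagging diaphorase activators or reducers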
# Starred values were filed as active, the others as inactive; x = not tested or not shown.
SMILES,HKDC1 inh,Diaph inh CS,PfG6PD inh,G6PDH counter,Diaphorase act
CCOC(=O)c1cn(-c2c(Cl)cccc2Cl)c2cc(Cl)c([N+](=O)[O-])cc2c1=O,-9.9,52.5*,-11.3,0.4,0.5
CCCCN(C(=O)COC(=O)c1sccc1C)c1c(N)n(CCC)c(=O)[nH]c1=O,x,x,-2.4,x,x
COc1cc(/C=C2/SC(=S)NC2=O)ccc1OS(=O)(=O)c1ccc(C)cc1,7.7,50.0*,23.2,-4.9,0.5
CC(C)n1nnc(-c2ccc(OCc3ccccc3F)cc2)n1,-2.9,x,-2.6,x,x
CC(=NNC(=S)N1CCCCC1)c1ccccn1,x,x,51.2,x,x
N#CCSc1ccc(-c2nc3ccccc3[nH]2)cn1,1.2,57.7*,22.8,11.4,0.4
CCCCCNC(=O)c1ccc2c(=O)[nH]c3c(C(=O)NCC4CCCO4)sc(=S)n3c2c1 (configuration not stated),25.4,64.8*,5.5,-2.4,0.4
COc1ccc(/C=N/NC(=O)c2cc(O)c(O)c(O)c2)cc1Cn1cc([N+](=O)[O-])cn1,15.6,66.3*,53.4,7.4,0.3
COC(=O)[C@]1(C)CCC[C@@]2(C)C3CC[C@@]4(C)C[C@]3(CCC21)CC4=NO (some centres not stated),-1.5,x,0.4,x,x
NC(=S)n1[nH]c(-c2ccc([N+](=O)[O-])cc2)c(N=Nc2cccc([N+](=O)[O-])c2)c1=O,-5.4,79.4*,29.2,0.1,0.2
CC(C)CCNc1nnnc2c1sc1nc(N3CCOCC3)c3c(c12)CC(C)(C)SC3,8.0,28.0,-1.1,-1.2,0.7
O=C1C2C3C=CC(CO)(O3)C2C(=O)N1c1ccccc1-c1ccccc1 (configuration not stated),-4.4,17.1,82.2*,-1.9,0.8
OCC(CO)(CO)N=Cc1c(O)ccc2ccccc12,10.2,57.3*,34.5,34.2,0.4
CC(S(=O)(=O)c1ccccc1)S(=O)(=O)c1ccccc1,x,x,1.2,x,x
O=Cc1c[nH]c2ccc(S(=O)(=O)N3CCCCC3)cc12,x,x,-10.6,x,x
CCOc1ccc2[nH]c(=O)c(C(c3nnnn3CC3CCCO3)N3CCc4ccccc4C3)cc2c1 (configuration not stated),1.5,58.6*,2.3,14.0,0.4
Cc1c(N=Nc2c(-c3ccc([N+](=O)[O-])cc3)[nH]n(C(N)=S)c2=O)cccc1[N+](=O)[O-],4.8,53.5*,12.4,5.5,0.5
O=c1c2ccccc2c(-c2cccc(C(F)(F)F)c2)nn1-c1ccccc1,5.1,x,16.3,x,x
COc1ccc(Cl)cc1N(CC(=O)NCc1ccccn1)S(=O)(=O)c1ccc(C)cc1,x,x,-4.6,x,x
COc1cccc(-n2c(SCc3cc(=O)oc4cc(O)c(O)cc34)nc3ccccc3c2=O)c1,17.2,58.6*,-33.7,-1.5,0.4
O=c1c2sc3ccccc3c2[nH]c(=S)n1CCN1CCOCC1,4.3,55.6*,12.3,0.5,0.4
Clc1ccc(-c2nnnn2-c2ccc(Cl)cc2)cc1,-4.2,x,5.4,x,x
COc1cc([N+](=O)[O-])cc(/C=N/NC(=O)C(C)Nc2cccc3ccccc23)c1O (configuration not stated),7.5,70.5*,-20.7,-16.5,0.3
O=C1C(=O)N(c2ccccc2)C(c2ccccc2[N+](=O)[O-])/C1=C(\O)c1ccccc1 (configuration not stated),1.0,51.3*,10.2,13.3,0.5
Cc1ccc(S(=O)(=O)N2CCOCC2)cc1NC(=O)CSc1ccc(Cl)cc1,-1.8,x,-0.3,x,x
SMILES,HKDC1 inh,Diaph inh CS,PfG6PD inh,G6PDH counter,Diaphorase act
OCc1nc2ccccc2n1CCCc1ccccc1,x,x,7.0,x,x
Nc1cc2nsnc2cc1Br,-4.3,40.9,98.7*,57.8*,0.6
CC(C)N1C(=O)/C(=C\c2nc3ccccc3c(=O)[nH]2)c2ccccc21,21.7,56.0*,46.7,-1.7,0.4
CC(Nc1cccc2ccccc12)C(=O)N/N=C/c1ccc([N+](=O)[O-])cc1 (configuration not stated),15.2,16.8,21.8,-1.3,0.8
O=C(COC(=O)CN1C(=O)c2ccccc2C1=O)Nc1ccccc1C(F)(F)F,x,x,7.3,x,x
CCc1ccc2[nH]c(=O)c(C(c3nnnn3CC3CCCO3)N3CCCc4ccccc43)cc2c1 (configuration not stated),3.2,67.8*,14.7,18.6,0.3
Cc1cc(N)ccc1-n1c(C)ccc1C,14.7,24.6,59.2*,11.0,0.8
COc1cccc(NC(=S)NC(Cc2ccccc2)c2ccccc2)c1 (configuration not stated),x,x,27.9,x,x
Cc1c(NC(=O)CSc2ccccc2F)c(=O)n(-c2ccccc2)n1C,-1.7,50.1*,-4.6,0.7,0.5
Cn1c(SCC(=O)Nc2ccc3nc(SCC(=O)NC4CC4)sc3c2)nnc1-c1ccccc1,-11.7,8.3,-7.2,-48.0,0.9
Nc1nc(=S)[nH]c2c1C1(CCCC1)Cc1ccccc1-2,10.1,27.0,11.6,2.4,0.7
O=C1CC(=O)N(Cc2ccco2)C(=S)N1,17.4,68.3*,-4.1,3.5,0.3
COc1ccc2o/c(=N/NC(=O)c3cccs3)c(C(N)=O)cc2c1,-1.0,18.8,0.2,9.4,0.8
CCc1ccc2[nH]c(=O)c(C3C(C#N)=C(N)Oc4c3ccc3cccnc43)cc2c1 (configuration not stated),-12.5,51.6*,-1.6,9.9,0.5
O=C(Nc1cc(Cl)ccc1N1CCOCC1)c1ccc2c(c1)OCO2,x,x,16.1,x,x
O=S(=O)(Nc1ccc(Br)cc1)c1cccc(NC(=S)NCCN2CCOCC2)c1,-1.7,x,10.3,x,x
O=S(=O)(Nc1ccc2c(c1)OCO2)c1ccc(Cl)cc1F,4.1,x,18.8,x,x
COc1cc(-c2nnc(SCc3cc(=O)oc4cc(O)c(O)cc34)o2)cc(OC)c1OC,29.5,67.1*,-35.5,-0.2,0.3
Cc1ccccc1N(CC(=O)N1CCN(Cc2ccccc2)CC1)S(C)(=O)=O,x,x,-2.2,x,x
Cc1cc(C(=O)COc2cccnc2[N+](=O)[O-])c(C)n1Cc1cccs1,11.6,59.5*,8.9,11.1,0.4
